Laboratory results published in ChEMBL document CHEMBL5344414, “Maleimide constrained BAD BH3 domain peptides as BCL-xL Inhibitors: A versatile approach to rapidly identify sites compatible with peptide constraining” (Bioorg Med Chem Lett, 2023).
The source made the active and inactive calls. The rule behind the calls is not given here. Where a SMILES comes first, the peptide text is derived from it.

Legend:
BCL2L1/BAD = BCL2L1/BAD (Homo sapiens, UniProt Q07817); experiment: Inhibition of BAD/His-SUMO tagged BCL-XL (1 to 209 residues; missing 27 to 82 residues) (unknown origin) overexpressed in Escherichia coli BL21 protein-protein interaction by fluorescence anisotropy competition assay
Sequence of BCL2L1/BAD (Q92934 whole entry, the tested form may be a part): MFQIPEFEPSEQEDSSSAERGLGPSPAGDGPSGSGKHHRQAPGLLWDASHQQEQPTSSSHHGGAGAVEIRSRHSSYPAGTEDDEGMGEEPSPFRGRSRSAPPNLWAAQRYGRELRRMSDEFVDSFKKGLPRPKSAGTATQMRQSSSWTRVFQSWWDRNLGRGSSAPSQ
Sequence of BCL2L1/BAD (Q07817 whole entry, the tested form may be a part): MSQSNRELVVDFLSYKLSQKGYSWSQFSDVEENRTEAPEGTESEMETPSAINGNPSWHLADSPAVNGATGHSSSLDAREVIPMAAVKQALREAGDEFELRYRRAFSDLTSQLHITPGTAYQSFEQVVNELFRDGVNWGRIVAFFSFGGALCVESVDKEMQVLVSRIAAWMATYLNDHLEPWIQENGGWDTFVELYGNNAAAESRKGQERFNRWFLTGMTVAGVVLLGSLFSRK
Procedure, shortened: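 Final conditions: 200 nM BCL-xL, 50 nM tracer, 20 mM Tris, 150 mM NaCl, pH 7.6, 20 °C, with peptide titrated. Tracer Kd for BCL-xL was determined beforehand by direct titration (6 nM-125 μM protein).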

[1] = target: Induced myeloid leukemia cell differentiation protein Mcl-1/BH3-interacting domain death agonist (Homo sapiens) (UniProt Q07820+P55957); experiment: Inhibition of BID/MCL-1 interaction (unknown origin) by fluorescence anisotropy competition assay; assay type: protein assay
Sequence of Induced myeloid leukemia cell differentiation protein Mcl-1/BH3-interacting domain death agonist (Homo sapiens) (P55957 whole entry, looked up, the tested form may be a part): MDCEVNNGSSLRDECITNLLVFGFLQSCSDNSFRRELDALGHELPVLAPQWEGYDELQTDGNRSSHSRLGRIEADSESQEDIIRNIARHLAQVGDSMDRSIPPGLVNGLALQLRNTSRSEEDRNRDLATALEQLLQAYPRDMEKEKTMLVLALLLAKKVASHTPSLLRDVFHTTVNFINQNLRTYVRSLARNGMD
Sequence of Induced myeloid leukemia cell differentiation protein Mcl-1/BH3-interacting domain death agonist (Homo sapiens) (Q07820 whole entry, looked up, the tested form may be a part): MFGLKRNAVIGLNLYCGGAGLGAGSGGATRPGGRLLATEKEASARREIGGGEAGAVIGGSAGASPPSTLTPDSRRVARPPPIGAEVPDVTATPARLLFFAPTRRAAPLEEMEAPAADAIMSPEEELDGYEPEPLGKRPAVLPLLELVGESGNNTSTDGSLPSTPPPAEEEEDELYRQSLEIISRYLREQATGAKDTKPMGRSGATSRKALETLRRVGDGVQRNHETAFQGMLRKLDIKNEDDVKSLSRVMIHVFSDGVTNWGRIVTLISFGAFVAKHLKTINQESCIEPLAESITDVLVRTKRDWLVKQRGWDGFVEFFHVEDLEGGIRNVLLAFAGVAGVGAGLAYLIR

IC50 (BCL2L1/BAD) [µM]	SMILES	inhibition [1]
0.2	CSCC[C@H](NC(=O)[C@H](CCCNC(=N)N)NC(=O)[C@H](CCCNC(=N)N)NC(=O)[C@H](CC(C)C)NC(=O)[C@H](CCC(=O)O)NC(=O)[C@H](CCCNC(=N)N)NC(=O)CNC(=O)[C@H](Cc1ccc(O)cc1)NC(=O)[C@H](CCCNC(=N)N)NC(=O)[C@H](CCC(N)=O)NC(=O)[C@H](C)NC(=O)[C@H](C)NC(=O)[C@H](Cc1c[nH]c2ccccc12)NC(=O)[C@H](CC(C)C)NC(=O)[C@H](CC(N)=O)NC(C)=O)C(=O)N[C@@H](CO)C(=O)N[C@@H](CC(=O)O)C(=O)N[C@@H](CCC(=O)O)C(=O)N[C@@H](Cc1ccccc1)C(=O)N[C@H](C(=O)N[C@@H](CC(=O)O)C(=O)N[C@@H](CO)C(=O)N[C@@H](Cc1ccccc1)C(=O)N[C@@H](CCCCN)C(=O)N[C@@H](CCCCN)C(N)=O)C(C)C	inactive
2.4	CSCC[C@@H]1NC(=O)[C@@H](NC(=O)[C@H](CCCNC(=N)N)NC(=O)[C@H](CC(C)C)NC(=O)[C@H](CCC(=O)O)NC(=O)[C@H](CCCNC(=N)N)NC(=O)CNC(=O)[C@H](Cc2ccc(O)cc2)NC(=O)[C@H](CCCNC(=N)N)NC(C)=O)CS2=S(C[C@@H](C(=O)N[C@@H](Cc3ccccc3)C(=O)N[C@H](C(=O)N[C@@H](CC(=O)O)C(=O)N[C@@H](CO)C(=O)N[C@@H](Cc3ccccc3)C(=O)N[C@@H](CCCCN)C(=O)N[C@@H](CCCCN)C(N)=O)C(C)C)NC(=O)[C@H](CC(=O)O)NC(=O)[C@H](CO)NC1=O)C(=O)NC2=O (stereo partly specified)	inactive
6.9	CSCC[C@H](NC(=O)[C@H](CS)NC(=O)[C@H](CCCNC(=N)N)NC(=O)[C@H](CC(C)C)NC(=O)[C@H](CCC(=O)O)NC(=O)[C@H](CCCNC(=N)N)NC(=O)CNC(=O)[C@H](Cc1ccc(O)cc1)NC(=O)[C@H](CCCNC(=N)N)NC(C)=O)C(=O)N[C@@H](CO)C(=O)N[C@@H](CC(=O)O)C(=O)N[C@@H](CS)C(=O)N[C@@H](Cc1ccccc1)C(=O)N[C@H](C(=O)N[C@@H](CC(=O)O)C(=O)N[C@@H](CO)C(=O)N[C@@H](Cc1ccccc1)C(=O)N[C@@H](CCCCN)C(=O)N[C@@H](CCCCN)C(N)=O)C(C)C (Ac-RYGRELRCMSDCFVDSFKK-NH2)	inactive
2.9	CSCC[C@H](NC(=O)[C@H](CCCNC(=N)N)NC(=O)[C@H](CCCNC(=N)N)NC(=O)[C@H](CC(C)C)NC(=O)[C@H](CCC(=O)O)NC(=O)[C@H](CCCNC(=N)N)NC(=O)CNC(=O)[C@H](Cc1ccc(O)cc1)NC(=O)[C@H](CCCNC(=N)N)NC(C)=O)C(=O)N[C@@H](CS)C(=O)N[C@@H](CC(=O)O)C(=O)N[C@@H](CCC(=O)O)C(=O)N[C@@H](Cc1ccccc1)C(=O)N[C@@H](CS)C(=O)N[C@@H](CC(=O)O)C(=O)N[C@@H](CO)C(=O)N[C@@H](Cc1ccccc1)C(=O)N[C@@H](CCCCN)C(=O)N[C@@H](CCCCN)C(N)=O (Ac-RYGRELRRMCDEFCDSFKK-NH2)	
> 50	CSCC[C@H](NC(=O)[C@H](CCCNC(=N)N)NC(=O)[C@H](CCCNC(=N)N)NC(=O)[C@H](CC(C)C)NC(=O)[C@H](CCC(=O)O)NC(=O)[C@H](CCCNC(=N)N)NC(=O)CNC(=O)[C@H](Cc1ccc(O)cc1)NC(=O)[C@H](CCCNC(=N)N)NC(C)=O)C(=O)N[C@@H](CO)C(=O)N[C@@H](CS)C(=O)N[C@@H](CCC(=O)O)C(=O)N[C@@H](Cc1ccccc1)C(=O)N[C@H](C(=O)N[C@@H](CS)C(=O)N[C@@H](CO)C(=O)N[C@@H](Cc1ccccc1)C(=O)N[C@@H](CCCCN)C(=O)N[C@@H](CCCCN)C(N)=O)C(C)C (Ac-RYGRELRRMSCEFVCSFKK-NH2)	
4.5	CSCC[C@H](NC(=O)[C@H](CCCNC(=N)N)NC(=O)[C@H](CCCNC(=N)N)NC(=O)[C@H](CC(C)C)NC(=O)[C@H](CCC(=O)O)NC(=O)[C@H](CCCNC(=N)N)NC(=O)CNC(=O)[C@H](Cc1ccc(O)cc1)NC(=O)[C@H](CCCNC(=N)N)NC(C)=O)C(=O)N[C@@H](CO)C(=O)N[C@@H](CC(=O)O)C(=O)N[C@@H](CS)C(=O)N[C@@H](Cc1ccccc1)C(=O)N[C@H](C(=O)N[C@@H](CC(=O)O)C(=O)N[C@@H](CS)C(=O)N[C@@H](Cc1ccccc1)C(=O)N[C@@H](CCCCN)C(=O)N[C@@H](CCCCN)C(N)=O)C(C)C (Ac-RYGRELRRMSDCFVDCFKK-NH2)	
3.6	CSCC[C@H](NC(=O)[C@H](CCCNC(=N)N)NC(=O)[C@H](CCCNC(=N)N)NC(=O)[C@H](CC(C)C)NC(=O)[C@H](CCC(=O)O)NC(=O)[C@H](CCCNC(=N)N)NC(=O)CNC(=O)[C@H](Cc1ccc(O)cc1)NC(=O)[C@H](CCCNC(=N)N)NC(C)=O)C(=O)N[C@@H](CO)C(=O)N[C@@H](CC(=O)O)C(=O)N[C@@H](CCC(=O)O)C(=O)N[C@@H](Cc1ccccc1)C(=O)N[C@H](C(=O)N[C@@H](CC(=O)O)C(=O)N[C@@H](CO)C(=O)N[C@@H](Cc1ccccc1)C(=O)N[C@@H](CCCCN)C(=O)N[C@@H](CCCCN)C(N)=O)C(C)C (Ac-RYGRELRRMSDEFVDSFKK-NH2)	inactive
